Source: ChEMBL document CHEMBL3352372, “Design, synthesis and 3D-QSAR studies of new diphenylamine containing 1,2,4-triazoles as potential antitubercular agents” (Eur J Med Chem, 2014)
Values after ≈ are worked out from the molar mass of the structure shown.

Tests used:
[1] = tested on: Mycobacterium tuberculosis; assay: Antitubercular activity Mycobacterium tuberculosis H37Rv assessed as growth inhibition after 30 days by agar microdilution method; format: functional
How it was run: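 M. tuberculosis H37Rv (ATCC 27294) grown on L-J medium, harvested in 0.85% saline with 0.05% Tween-80. Compounds, from a DMSO stock, were added as twofold dilutions to Middlebrook 7H10 agar with OADC in tubes. After 30 days of incubation, tubes were compared with untreated H37Rv control tubes. The lowest concentration giving complete inhibition of colonies was reported.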

[2] = tested on: Mycobacterium tuberculosis; assay: Antitubercular activity Mycobacterium tuberculosis H37Rv assessed as growth inhibition after 5 days by MABA method; format: functional; conditions: for MIC: Mycobacterium tuberculosis, H37Rv, 120 h
How it was run: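 Log-phase H37Rv was diluted to a final OD550 of 0.05 in Middlebrook 7H9 broth, and compounds in DMSO were added in 96-well plates. After a further 24 h at 37 °C/5% CO2, fluorescence was read (ex 544 nm, em 590 nm). Inhibition was scored against the untreated control, with >90% inhibition counted as active in the initial screen.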

[3] = tested on: Bacillus spizizenii; assay: Antibacterial activity Bacillus Bacillus subtilis ATCC 6633 assessed as growth inhibition after 24 hrs by twofold serial dilution technique; format: functional; conditions: ATCC 6633, 24 h
How it was run: (§1)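 Tube twofold serial dilution of compounds dissolved in DMSO, under aseptic conditions. Solvent, growth (negative) and drug (ampicillin) controls were run alongside. Tubes were incubated 24 h at 37 °C. MIC was taken as the lowest concentration giving apparent complete inhibition of growth. Strains were first screened by cup plate method.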

[4] = tested on: Staphylococcus aureus; assay: Antibacterial activity Staphylococcus aureus ATCC-25923 assessed as growth inhibition after 24 hrs by twofold serial dilution technique; format: functional; conditions: ATCC-25923, 24 h; how it was run: as §1
[5] = Cytotoxicity against african green monkey Vero cells after 72 hrs by MTT assay; format: cell-based; conditions: chlorocebus sabaeus
How it was run: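 After media removal and a PBS wash, dilutions were added with DMSO control, then incubated 72 h at 37 °C, 5% CO2. Cells were washed, given MTT for 3 h in the dark, and solubilized in DMSO 1–2 h. CC50 was extrapolated from plotted % inhibition (100 − % viability) against concentration.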

[6] = Cytotoxicity against human HepG2 cells after 72 hrs by MTT assay; format: cell-based
[7] = tested on: Escherichia coli; assay: Antibacterial activity Escherichia coli ATCC-25922 assessed as growth inhibition after 24 hrs by twofold serial dilution technique; format: functional; conditions: ATCC-25922, 24 h; how it was run: as §1
[8] = tested on: Pseudomonas aeruginosa; assay: Antibacterial activity Pseudomonas aeruginosa ATCC-27853 assessed as growth inhibition after 24 hrs by twofold serial dilution technique; format: functional; conditions: ATCC-27853, 24 h; how it was run: as §1

For `NNC(=O)c1ccncc1` [ISONIAZID], the MIC [1] was less than 0.2 µM and the MIC [2] was less than 0.2 µM.
Work on `S=c1n(CN2CCCCC2)nc(Cc2ccccc2Nc2c(Cl)cccc2Cl)n1/N=C/c1ccccc1` yielded an MIC [1] of 6.25 µM (≈ 3.45 µg/mL), an MIC [3] of 25 µM (≈ 13.8 µg/mL) and an MIC [4] of 12.5 µM (≈ 6.89 µg/mL). It also gave a CC50 at 72 h [5] greater than 300 µM, a CC50 at 72 h [6] greater than 300 µM and an MIC [7] of 12.5 µM (≈ 6.89 µg/mL). The MIC [8] was 25 µM (≈ 13.8 µg/mL), the “-logMIC” value [2] was 5.204 and the MIC [2] was 6.25 µM (≈ 3.45 µg/mL).
In the case of `COc1ccc(C2SCC(=O)N2n2c(Cc3ccccc3Nc3c(Cl)cccc3Cl)n[nH]c2=S)cc1` (stereo not given), the MIC [3] is reported as 100 µM (≈ 55.9 µg/mL), the MIC [4] is reported as 12.5 µM (≈ 6.98 µg/mL) and the MIC [7] is reported as 100 µM (≈ 55.9 µg/mL). The MIC [8] was 100 µM (≈ 55.9 µg/mL), the “-logMIC” value [2] was 4.301 and the MIC [2] was 50 µM (≈ 27.9 µg/mL).
Molecule `S=c1n(CN2CCOCC2)nc(Cc2ccccc2Nc2c(Cl)cccc2Cl)n1/N=C/c1ccncc1` has an MIC [1] of 12.5 µM (≈ 6.93 µg/mL), an MIC [3] of 12.5 µM (≈ 6.93 µg/mL) and an MIC [4] of 12.5 µM (≈ 6.93 µg/mL). For the same molecule, the MIC [7] was 25 µM (≈ 13.9 µg/mL), the MIC [8] was 25 µM (≈ 13.9 µg/mL) and the “-logMIC” value [2] was 4.903. It also gave an MIC [2] of 12.5 µM (≈ 6.93 µg/mL).
Work on `O=C1CSC(c2ccccc2)N1n1c(Cc2ccccc2Nc2c(Cl)cccc2Cl)n[nH]c1=S` (stereo not given) yielded an MIC [3] of 12.5 µM (≈ 6.61 µg/mL), an MIC [4] of 12.5 µM (≈ 6.61 µg/mL) and an MIC [7] of 12.5 µM (≈ 6.61 µg/mL). For the same molecule, the MIC [8] was 12.5 µM (≈ 6.61 µg/mL), the “-logMIC” value [2] was 4.301 and the MIC [2] was 50 µM (≈ 26.4 µg/mL).
For `O=c1c2ccccc2nc2n(/N=C/c3ccncc3)c(Cc3ccccc3Nc3c(Cl)cccc3Cl)nn12`, the MIC [3] was 100 µM (≈ 54 µg/mL), the MIC [4] was 100 µM (≈ 54 µg/mL) and the MIC [7] was 25 µM (≈ 13.5 µg/mL). The MIC [8] was 100 µM (≈ 54 µg/mL), the “-logMIC” value [2] was 4.602 and the MIC [2] was 25 µM (≈ 13.5 µg/mL).
For `O=c1c2ccccc2nc2n(/N=C/c3cccs3)c(Cc3ccccc3Nc3c(Cl)cccc3Cl)nn12`, the MIC [1] was 12.5 µM (≈ 6.82 µg/mL), the MIC [3] was 12.5 µM (≈ 6.82 µg/mL) and the MIC [4] was 12.5 µM (≈ 6.82 µg/mL). For the same molecule, the MIC [7] was 12.5 µM (≈ 6.82 µg/mL), the MIC [8] was 12.5 µM (≈ 6.82 µg/mL) and the “-logMIC” value [2] was 4.903. It also gave an MIC [2] of 12.5 µM (≈ 6.82 µg/mL).
With `S=c1n(CN2CCCCC2)nc(Cc2ccccc2Nc2c(Cl)cccc2Cl)n1/N=C/c1ccco1` the MIC [1] was 6.25 µM (≈ 3.38 µg/mL), the MIC [3] was 25 µM (≈ 13.5 µg/mL) and the MIC [4] was 25 µM (≈ 13.5 µg/mL). It also gave a CC50 at 72 h [5] greater than 300 µM, a CC50 at 72 h [6] of 262 µM and an MIC [7] of 12.5 µM (≈ 6.77 µg/mL). The MIC [8] was 25 µM (≈ 13.5 µg/mL), the “-logMIC” value [2] was 5.204 and the MIC [2] was 6.25 µM (≈ 3.38 µg/mL).
Work on `COc1ccc(/C=N/n2c(Cc3ccccc3Nc3c(Cl)cccc3Cl)nn(CN3CCCCC3)c2=S)cc1` yielded an MIC [1] of 12.5 µM (≈ 7.27 µg/mL), an MIC [3] of 12.5 µM (≈ 7.27 µg/mL) and an MIC [4] of 12.5 µM (≈ 7.27 µg/mL). For the same molecule, the MIC [7] was 6.25 µM (≈ 3.63 µg/mL), the MIC [8] was 12.5 µM (≈ 7.27 µg/mL) and the “-logMIC” value [2] was 4.903. The MIC [2] was 12.5 µM (≈ 7.27 µg/mL).
Molecule `O=C1CSC(c2ccco2)N1n1c(Cc2ccccc2Nc2c(Cl)cccc2Cl)n[nH]c1=S` (stereo not given) has an MIC [3] of 12.5 µM (≈ 6.48 µg/mL), an MIC [4] of 12.5 µM (≈ 6.48 µg/mL) and an MIC [7] of 12.5 µM (≈ 6.48 µg/mL). For the same molecule, the MIC [8] was 12.5 µM (≈ 6.48 µg/mL), the “-logMIC” value [2] was 4.602 and the MIC [2] was 25 µM (≈ 13 µg/mL).
Work on `O=C1CSC(c2ccncc2)N1n1c(Cc2ccccc2Nc2c(Cl)cccc2Cl)n[nH]c1=S` (stereo not given) yielded an MIC [1] of 6.25 µM (≈ 3.31 µg/mL), an MIC [3] of 12.5 µM (≈ 6.62 µg/mL) and an MIC [4] of 25 µM (≈ 13.2 µg/mL). The MIC [7] was 50 µM (≈ 26.5 µg/mL), the MIC [8] was 50 µM (≈ 26.5 µg/mL) and the “-logMIC” value [2] was 4.903. The MIC [2] was 12.5 µM (≈ 6.62 µg/mL).
For `CC1(C)S[C@@H]2[C@H](NC(=O)[C@H](N)c3ccccc3)C(=O)N2[C@H]1C(=O)O` [AMPICILLIN], the MIC [3] was 6.25 µM (≈ 2.18 µg/mL), the MIC [4] was 6.25 µM (≈ 2.18 µg/mL) and the MIC [7] was less than 6.25 µM. The MIC [8] was less than 6.25 µM.
With `S=c1n(CN2CCOCC2)nc(Cc2ccccc2Nc2c(Cl)cccc2Cl)n1/N=C/c1ccco1` the MIC [1] was 3.12 µM (≈ 1.7 µg/mL), the MIC [3] was 12.5 µM (≈ 6.79 µg/mL) and the MIC [4] was 12.5 µM (≈ 6.79 µg/mL). For the same molecule, the CC50 at 72 h [5] was greater than 300 µM, the CC50 at 72 h [6] was greater than 300 µM and the MIC [7] was 12.5 µM (≈ 6.79 µg/mL). The MIC [8] was 25 µM (≈ 13.6 µg/mL), the “-logMIC” value [2] was 5.505 and the MIC [2] was 3.12 µM (≈ 1.7 µg/mL).
